These results are taken from article PMC2645915 (Biochemistry, 2008).

For data set [1], the target named is T1, methionine synthase reductase (MSR), human, I22/S175 background (Homo sapiens, UniProt Q9UBK8, A129T).
T1 sequence (Q9UBK8 1-698 A129T): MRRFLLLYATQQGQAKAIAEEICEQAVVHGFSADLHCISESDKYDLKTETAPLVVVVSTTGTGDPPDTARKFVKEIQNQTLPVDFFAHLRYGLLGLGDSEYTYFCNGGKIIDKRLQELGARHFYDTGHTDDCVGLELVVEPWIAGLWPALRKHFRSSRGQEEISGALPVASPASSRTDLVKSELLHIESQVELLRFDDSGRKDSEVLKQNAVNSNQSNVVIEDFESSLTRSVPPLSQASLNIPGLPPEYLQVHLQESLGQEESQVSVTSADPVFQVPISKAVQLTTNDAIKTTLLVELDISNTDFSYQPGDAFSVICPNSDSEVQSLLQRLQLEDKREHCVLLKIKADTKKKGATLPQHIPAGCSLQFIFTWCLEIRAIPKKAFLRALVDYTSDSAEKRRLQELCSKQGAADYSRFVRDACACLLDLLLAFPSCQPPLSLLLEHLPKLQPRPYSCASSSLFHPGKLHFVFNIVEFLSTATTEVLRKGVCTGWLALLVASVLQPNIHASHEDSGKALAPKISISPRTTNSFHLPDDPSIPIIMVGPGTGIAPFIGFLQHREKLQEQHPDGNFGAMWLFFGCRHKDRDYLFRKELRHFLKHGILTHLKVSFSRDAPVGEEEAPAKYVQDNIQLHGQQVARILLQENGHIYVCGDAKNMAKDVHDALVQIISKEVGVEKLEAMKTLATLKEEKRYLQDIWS
The data set is described as follows: isothermal titration calorimetry. The class given is binding. A digest of the protocol: (§1)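 Recombinant wild-type or A129T MSR, 30-50 µM by Bradford and A454, was dialysed overnight against 50 mM Tris-HCl pH 7.5, filtered and degassed. NADP+ (500-850 µM) in the syringe was injected stepwise at 300 s intervals. Heats were corrected for dilution using post-saturation injections and fitted to a single-site model for KA and ΔH°. Runs were done in duplicate or triplicate.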
In general terms: ITC needs no label: the signal is the heat of the interaction.

The target in data set [2] is T2, methionine synthase reductase (MSR), human, I22/S175 background (Homo sapiens, UniProt Q9UBK8).
T2 sequence (Q9UBK8 1-698): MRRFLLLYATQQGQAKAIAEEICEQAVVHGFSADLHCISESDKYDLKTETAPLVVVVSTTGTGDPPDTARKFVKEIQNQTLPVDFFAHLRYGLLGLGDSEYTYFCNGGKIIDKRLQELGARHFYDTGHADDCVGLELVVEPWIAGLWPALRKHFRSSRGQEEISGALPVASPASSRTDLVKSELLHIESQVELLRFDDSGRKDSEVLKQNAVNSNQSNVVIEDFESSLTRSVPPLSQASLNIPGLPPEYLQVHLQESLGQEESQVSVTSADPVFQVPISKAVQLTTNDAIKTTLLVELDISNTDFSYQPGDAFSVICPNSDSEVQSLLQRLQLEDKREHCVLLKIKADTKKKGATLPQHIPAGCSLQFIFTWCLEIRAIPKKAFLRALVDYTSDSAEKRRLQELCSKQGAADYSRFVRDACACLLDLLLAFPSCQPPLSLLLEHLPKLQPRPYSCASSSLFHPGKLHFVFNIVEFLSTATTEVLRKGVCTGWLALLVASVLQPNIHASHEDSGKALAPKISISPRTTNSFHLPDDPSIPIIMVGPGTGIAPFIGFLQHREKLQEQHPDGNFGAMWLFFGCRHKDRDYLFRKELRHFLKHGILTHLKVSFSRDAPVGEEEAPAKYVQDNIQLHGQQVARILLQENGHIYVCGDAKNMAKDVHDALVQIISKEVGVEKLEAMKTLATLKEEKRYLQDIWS
The data set is described as follows: isothermal titration calorimetry. The class given is binding. A digest of the protocol:
as §1

Substrate in data set [3]: NC(=O)C1=CN([C@@H]2O[C@H](COP(=O)(O)OP(=O)(O)OC[C@H]3O[C@@H](n4cnc5c(N)ncnc54)[C@H](OP(=O)(O)O)[C@@H]3O)[C@@H](O)[C@H]2O)C=CC1
The data set is described as follows: purified protein. Type of data set: biochemical, Homo sapiens. The note with it: cytochrome c as acceptor, 50 mM Tris pH 7.5, 37°C.

For the molecule `NC(=O)c1ccc[n+]([C@@H]2O[C@H](COP(=O)(O)OP(=O)(O)OC[C@H]3O[C@@H](n4cnc5c(N)ncnc54)[C@H](OP(=O)(O)O)[C@@H]3O)[C@@H](O)[C@H]2O)c1` [NADP^+], the Kd was found to be 32 ± 2.9 µM in data set [1] and 54 ± 5.3 µM in data set [2].

B1: methionine synthase reductase (MSR), human, I22/S175 background (Homo sapiens; A129T) (protein)
chain: MRRFLLLYATQQGQAKAIAEEICEQAVVHGFSADLHCISESDKYDLKTETAPLVVVVSTTGTGDPPDTARKFVKEIQNQTLPVDFFAHLRYGLLGLGDSEYTYFCNGGKIIDKRLQELGARHFYDTGHTDDCVGLELVVEPWIAGLWPALRKHFRSSRGQEEISGALPVASPASSRTDLVKSELLHIESQVELLRFDDSGRKDSEVLKQNAVNSNQSNVVIEDFESSLTRSVPPLSQASLNIPGLPPEYLQVHLQESLGQEESQVSVTSADPVFQVPISKAVQLTTNDAIKTTLLVELDISNTDFSYQPGDAFSVICPNSDSEVQSLLQRLQLEDKREHCVLLKIKADTKKKGATLPQHIPAGCSLQFIFTWCLEIRAIPKKAFLRALVDYTSDSAEKRRLQELCSKQGAADYSRFVRDACACLLDLLLAFPSCQPPLSLLLEHLPKLQPRPYSCASSSLFHPGKLHFVFNIVEFLSTATTEVLRKGVCTGWLALLVASVLQPNIHASHEDSGKALAPKISISPRTTNSFHLPDDPSIPIIMVGPGTGIAPFIGFLQHREKLQEQHPDGNFGAMWLFFGCRHKDRDYLFRKELRHFLKHGILTHLKVSFSRDAPVGEEEAPAKYVQDNIQLHGQQVARILLQENGHIYVCGDAKNMAKDVHDALVQIISKEVGVEKLEAMKTLATLKEEKRYLQDIWS
As for B1, the Km in data set [3] is 2.8 µM.

A word on the Kd: it is the constant that tells how readily two partners part at equilibrium. Higher therefore signals weaker binding. Broadly, the Km is the substrate concentration at which the rate is half of its maximum.
